Activity calls are given as the source filed them. No cut-off for these calls is given here.
How the values were obtained:
[1] = Inhibition of Bacillus anthracis replicative DNA helicase using Hel-5'FAM:Hel-3'BHQ as substrate assessed as DNA duplex strand unwinding by FRET assay
[2] = Inhibition of Staphylococcus aureus replicative DNA helicase using Hel-5'FAM:Hel-3'BHQ as substrate assessed as DNA duplex strand unwinding by FRET assay
Bacillus anthracis = test: Antibacterial activity against Bacillus anthracis Sterne assessed as inhibition of incorporation of radiolabeled precursors into DNA; format: functional, organism-based
Staphylococcus aureus [3] = test: (§1) Non-competitive inhibition of Staphylococcus aureus replicative DNA helicase using ATP as substrate
Procedure, shortened: (§2)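 S. aureus replicative DNA helicase was tested in a FRET-based unwinding assay. An inhibitor dilution series was run across several ATP concentrations. IC50 at each ATP level came from 4-parameter curve fitting, and the mode of inhibition was assigned from how IC50 shifted with ATP concentration.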

Staphylococcus aureus [4] = test: (§3) Competitive inhibition of Staphylococcus aureus replicative DNA helicase using DNA as substrate by Dixon plot analysis
Procedure, shortened: (§4)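 FRET-based strand-unwinding assay with S. aureus replicative DNA helicase. An inhibitor dilution series was run at several oligonucleotide (DNA substrate) concentrations, the lowest being 3 nM. IC50 at each level came from 4-parameter curve fitting. Ki and the inhibition mode were derived from a Dixon plot of the DNA-variation data.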

HeLa = test: Cytotoxicity against human HeLa cells by MTT assay in presence of serum free media; format: cell-based
[5] = Selectivity index, ratio of CC50 for human HeLa cells to IC50 for Staphylococcus aureus replicative DNA helicase; format: functional
Staphylococcus aureus [6] = test: Inhibition of Staphylococcus aureus single-strand DNA-stimulated replicative DNA helicase ATPase activity assessed as release of inorganic phosphate at 50 uM after 30 mins by malachite green assay
[7] = as §1; procedure, shortened: as §2
[8] = as §3; procedure, shortened: as §4

Row | Compound | IC50 [1] [µM] | IC50 [2] [µM] | also measured
1 | CSc1nc2ccc3nc(NC(=O)c4cnccn4)sc3c2s1 | 28 |  | 
2 | COc1cc(CNc2nc3ccc4nc(SC)sc4c3s2)cc(OC)c1OC |  | > 100 | 
3 | COc1cccc(C(=O)Nc2nc3ccc4nc(NCc5ccccc5)sc4c3s2)c1 | 75 | > 100 | 
4 | CSc1nc2ccc3nc(NC(=O)c4ccc(C)c(C)c4)sc3c2s1 | 3.2 |  | 
5 | COc1ccc(C(=O)Nc2nc3ccc4nc(SC)sc4c3s2)cc1 | 2.2 |  | 
6 | CSc1nc2ccc3nc(NC(=O)c4ccc(OC(C)C)cc4)sc3c2s1 | > 100 |  | 
7 | CSc1nc2ccc3nc(NC(=O)c4cccc(F)c4)sc3c2s1 | 3.3 |  | 
8 | COc1cc(C(=O)Nc2nc3ccc4nc(NCCO)sc4c3s2)cc(OC)c1OC | 0.2 | 0.3 | IC50 (Bacillus anthracis): 17 µM; inhibition (Staphylococcus aureus [3]): Active; inhibition (Staphylococcus aureus [4]): Active; CC50 (HeLa): > 100 µM
9 | COC(=O)c1ccc(C(=O)Nc2nc3ccc4nc(SC)sc4c3s2)cc1 | 3.7 |  | 
10 | CNc1nc2ccc3nc(NC(=O)c4cc(OC)c(OC)c(OC)c4)sc3c2s1 | 0.2 | 0.2 | inhibition (Staphylococcus aureus [3]): Active; inhibition (Staphylococcus aureus [4]): Active; Ratio CC50/IC50 [5]: >500; inhibition (Staphylococcus aureus [6]): inactive; CC50 (HeLa): > 100 µM
11 | CCCNc1nc2ccc3nc(NC(=O)c4cccc(OC)c4)sc3c2s1 | 1.1 | 1.3 | CC50 (HeLa): < 0.08 µM
12 | CSc1nc2ccc3nc(NC(=O)c4ccc(C)cc4)sc3c2s1 | 7.6 |  | 
13 | COc1cc(OC)cc(C(=O)Nc2nc3ccc4nc(SC)sc4c3s2)c1 | 1.7 |  | 
14 | CNc1nc2ccc3nc(NC(=O)c4cccc(OC)c4)sc3c2s1 | 0.5 | 2.2 | IC50 [7]: 2 µM; Ki [8]: 2 µM; inhibition (Staphylococcus aureus [6]): inactive; CC50 (HeLa): > 100 µM
15 | CSc1nc2ccc3nc(NC(=O)c4ccc(C#N)cc4)sc3c2s1 | 11 |  | 
16 | CSc1nc2ccc3nc(NC(=O)C4CC4)sc3c2s1 | > 100 |  | 
17 | COc1cc(C(=O)Nc2nc3ccc4nc(N5CCN(C)CC5)sc4c3s2)cc(OC)c1OC | 0.2 | 0.2 | IC50 (Bacillus anthracis): 10 µM; CC50 (HeLa): 2.8 µM
18 | COc1cccc(C(=O)Nc2nc3ccc4nc(NCCN(C)C)sc4c3s2)c1 | 1 | 1 | 
19 | CSc1nc2ccc3nc(NC(=O)c4ccc(N5C(=O)CCC5=O)cc4)sc3c2s1 | 1.3 |  | 
20 | CSc1nc2ccc3nc(NC(=O)CCc4ccccc4)sc3c2s1 | > 100 |  | 
21 | CSc1nc2ccc3nc(NC(=O)CN4C(=O)CCC4=O)sc3c2s1 | > 100 |  | 

Row | Compound | IC50 [1] [µM] | IC50 [2] [µM] | also measured
22 | COc1cccc(C(=O)Nc2nc3ccc4nc(N5CCOCC5)sc4c3s2)c1 | 2.3 | 3 | CC50 (HeLa): > 100 µM
23 | CCOc1ccc(C(=O)Nc2nc3ccc4nc(SC)sc4c3s2)cc1 | 6.9 |  | 
24 | CSc1nc2ccc3nc(NC(=O)c4ccccc4Br)sc3c2s1 | > 100 |  | 
25 | CSc1nc2ccc3nc(NC(=O)c4cccc(Cl)c4)sc3c2s1 | 5.3 |  | 
26 | CSc1nc2ccc3nc(NC(=O)c4ccc(Cl)cc4)sc3c2s1 | 5 |  | 
27 | COc1ccc(C(=O)Nc2nc3ccc4nc(SC)sc4c3s2)cc1OC | 2.1 |  | 
28 | COc1c(C(=O)Nc2nc3ccc4nc(SC)sc4c3s2)cnn1C | > 100 |  | 
29 | CSc1nc2ccc3nc(NC(=O)c4ccccc4Cl)sc3c2s1 | > 100 |  | 
30 | COc1ccc(C(=O)Nc2nc3ccc4nc(SC)sc4c3s2)c(OC)c1 | > 100 |  | 
31 | CSc1nc2ccc3nc(NC(=O)c4ccc(C(C)(C)C)cc4)sc3c2s1 | > 100 |  | 
32 | COc1cccc(C(=O)Nc2nc3ccc4nc(NCCN5CCOCC5)sc4c3s2)c1 | 0.5 | 2.2 | CC50 (HeLa): 9.6 µM
33 | COc1cc(C(=O)Nc2nc3ccc4nc(NCCN5CCOCC5)sc4c3s2)cc(OC)c1OC | 0.2 | 0.2 | CC50 (HeLa): 5.7 µM
34 | COc1cc(C(=O)Nc2nc3ccc4nc(NCCN(C)C)sc4c3s2)cc(OC)c1OC | 0.2 | 0.2 | CC50 (HeLa): < 0.78 µM
35 | CSc1nc2ccc3nc(NC(=O)c4cccc([N+](=O)[O-])c4)sc3c2s1 | 2.8 |  | 
36 | CSc1nc2ccc3nc(NC(=O)c4cccc(N(C)C)c4)sc3c2s1 | 36 |  | 
37 | CSc1nc2ccc3nc(NC(=O)c4ccc(N(C)C)cc4)sc3c2s1 | 2.4 |  | 
38 | CSc1nc2ccc3nc(NC(=O)Cc4ccccc4)sc3c2s1 | 47 |  | 
39 | COc1cccc(C(=O)Nc2nc3ccc4nc(NCCO)sc4c3s2)c1 | 2.2 | 4.2 | CC50 (HeLa): > 100 µM
40 | CSc1nc2ccc3nc(NC(=O)c4ccc(Oc5ccccc5)cc4)sc3c2s1 | > 100 |  | 
41 | CSc1nc2ccc3nc(NC(=O)c4c(F)cccc4F)sc3c2s1 | 64.5 |  | 
42 | CSc1nc2ccc3nc(NC(=O)c4ccc5c(c4)OCCO5)sc3c2s1 | 3 |  | 

Row | Compound | IC50 [1] [µM] | IC50 [2] [µM] | also measured
43 | COc1cccc(C(=O)Nc2nc3ccc4nc(NCC(C)C)sc4c3s2)c1 | 13 | 9 | CC50 (HeLa): 44 µM
44 | CSc1nc2ccc3nc(NC(=O)c4ccccc4Oc4ccccc4)sc3c2s1 | > 100 |  | 
45 | CSc1nc2ccc3nc(NC(=O)c4c(C)cnn4C)sc3c2s1 | > 50 |  | 
46 | CCN(CC)S(=O)(=O)c1ccc(C(=O)Nc2nc3ccc4nc(SC)sc4c3s2)cc1 | > 100 |  | 
47 | CSc1nc2ccc3nc(NC(=O)c4ccccc4C)sc3c2s1 | 6.6 |  | 
48 | CSc1nc2ccc3nc(NC(=O)c4cccc(N5C(=O)CCC5=O)c4)sc3c2s1 | 5 | 12 | CC50 (HeLa): > 100 µM
49 | COc1cccc(OC)c1C(=O)Nc1nc2ccc3nc(SC)sc3c2s1 | > 100 |  | 
50 | CCN(CC)c1ccc(C(=O)Nc2nc3ccc4nc(SC)sc4c3s2)cc1 | > 100 |  | 
51 | CSc1nc2ccc3nc(NC(=O)c4cccc(Br)c4)sc3c2s1 | 2.3 |  | 
52 | COc1cc(/C=N/c2nc3ccc4nc(SC)sc4c3s2)cc(OC)c1OC |  | > 100 | 
53 | COc1cccc(C(=O)Nc2nc3ccc4nc(NC5CCCCC5)sc4c3s2)c1 | 90 | > 100 | 
54 | CSc1nc2ccc3nc(NC(=O)c4ccccc4F)sc3c2s1 | 50 |  | 
55 | COc1cccc(C(=O)Nc2nc3ccc4nc(SC)sc4c3s2)c1 | 12.5 | 6.6 | CC50 (HeLa): 12.4 µM
56 | CSc1nc2ccc3nc(NC(=O)COc4ccc(Cl)cc4Cl)sc3c2s1 | > 100 |  | 
57 | CSc1nc2ccc3nc(NC(=O)c4ccco4)sc3c2s1 | 102 |  | 
58 | COc1cccc(C(=O)Nc2nc3ccc4nc(NC(C)C)sc4c3s2)c1 | 65 | 80 | 
59 | CSc1nc2ccc3nc(NC(=O)c4cccs4)sc3c2s1 | 90 |  | 
60 | COc1cc2ccccc2cc1C(=O)Nc1nc2ccc3nc(SC)sc3c2s1 | > 50 |  | 
61 | CSc1nc2ccc3nc(NC(=O)c4cc(C)no4)sc3c2s1 | > 50 |  | 
62 | COc1cc(C(=O)Nc2nc3ccc4nc(SC)sc4c3s2)cc(OC)c1OC | 0.7 | 0.4 | CC50 (HeLa): > 100 µM
